Measured values pooled from the literature.
Compare with care: the assays were run in different laboratories.
Organism: Staphylococcus aureus
Observed: microbial growth

The MIC of Cc1ccc2[nH]nc(-c3nnc(Nc4ccc([N+](=O)[O-])cc4)s3)c2c1 is reported as 37.4 µg/mL (ATCC29213).
The MIC of CCCCCCC#Cc1cncc(-c2nnc(SCc3ccc([N+](=O)[O-])o3)n2CCCN)c1 is reported as over 64 µg/mL (broth dilution; ATCC29213).
With CC1(C)S[C@@H]2[C@H](NC(=O)[C@H](N)c3ccccc3)C(=O)N2[C@H]1C(=O)O the MIC was 0.5 µg/mL (agar dilution; ATCC25923).
Cc1ccc2[nH]nc(-c3nnc(Nc4ccc(F)cc4Cl)s3)c2c1 gave an MIC of 29.7 µg/mL (ATCC29213).
The MIC of [H]/N=C(\N/C(=N/[H])NCCCCCCNC(=N)NC(=N)Nc1ccc(Cl)cc1)Nc1ccc(Cl)cc1 is reported as 1 µM (MRSA USA300; drug-resistant strain).
For Cc1ccc2[nH]nc(-c3nnc(Nc4ccc(F)cc4)s3)c2c1, the MIC was 18.3 µg/mL (ATCC29213).
The MIC of CC(=O)NC[C@H]1CN(c2ccc(N3CCOCC3)c(F)c2)C(=O)O1 is reported as 1 µg/mL (broth dilution; ATCC29213).
The MIC of CCCCCCCCCCCC[N+](C)(C)Cc1ccccc1 is reported as 4 µM (MSSA).
With CN[C@H](CC(C)C)C(=O)N[C@H]1C(=O)N[C@@H](CC(N)=O)C(=O)N[C@H]2C(=O)N[C@H]3C(=O)N[C@H](C(=O)N[C@H](C(=O)O)c4cc(O)cc(O)c4-c4cc3ccc4O)[C@H](O[C@H]3C[C@](C)(N)[C@@H](O)[C@H](C)O3)c3ccc(c(Cl)c3)Oc3cc2cc(c3O[C@@H]2O[C@H](CO)[C@@H](O)[C@H](O)[C@H]2O[C@H]2C[C@](C)(NCc3ccc(-c4ccc(Cl)cc4)cc3)[C@@H](O)[C@H](C)O2)Oc2ccc(cc2Cl)[C@H]1O the MIC was 2 µM (broth dilution).
With CN[C@H](CC(C)C)C(=O)N[C@H]1C(=O)N[C@@H](CC(N)=O)C(=O)N[C@H]2C(=O)N[C@H]3C(=O)N[C@H](C(=O)N[C@H](C(=O)O)c4cc(O)cc(O)c4-c4cc3ccc4O)[C@H](O)c3ccc(c(Cl)c3)Oc3cc2cc(c3O[C@@H]2O[C@H](CO)[C@@H](O)[C@H](O)[C@H]2O[C@H]2C[C@](C)(N)[C@H](O)[C@H](C)O2)Oc2ccc(cc2Cl)[C@H]1O the MIC was 0.67 µM (broth dilution; ATCC29213).
CC[C@H]1OC(=O)[C@H](C)[C@@H](O[C@H]2C[C@@](C)(OC)[C@@H](O)[C@H](C)O2)[C@H](C)[C@@H](O[C@@H]2O[C@H](C)C[C@H](N(C)C)[C@H]2O)[C@](C)(O)C[C@@H](C)CN(C)[C@H](C)[C@@H](O)[C@]1(C)O has an MIC of under 98 µg/mL (ATCC29213).
CC(=O)NC[C@H]1CN(c2ccc(N3CCOCC3)c(F)c2)C(=O)O1 gave an MIC of 1 µg/mL (MRSA).
For CN1CCN(CCNCc2cc3cc(Br)ccc3nc2SCc2ccccc2)CC1, the MIC was 16 µg/mL (broth dilution).
CC(=O)NC[C@H]1CN(c2ccc(N3CCOCC3)c(F)c2)C(=O)O1 has an MIC of 0.5 µg/mL (broth dilution; ATCCBAA44 BAA44).
O=C(O)c1cn(C2CC2)c2cc(N3CCNCC3)c(F)cc2c1=O has an MIC of 0.5 µg/mL (broth dilution; ATCC33591 MRSA).
CC(=O)c1ccc2cc(S(=O)(=O)Nc3ccc(Br)cc3)ccc2c1 has an MIC of 20000 µg/mL (broth dilution; ATCC25923).
For COc1c(N2C[C@@H]3CCCN[C@@H]3C2)c(F)cc2c(=O)c(C(=O)O)cn(C3CC3)c12, the MIC was 0.5 µg/mL (agar dilution; ATCC29213).
CCCCCCC#Cc1cncc(-c2nnc(SCc3ccc([N+](=O)[O-])cc3)n2CCCN)c1 gave an MIC of 8 µg/mL (broth dilution; ATCC29213).
CC(=O)OCC1=C(C(=O)O)N2C(=O)[C@@H](NC(=O)Cc3cccs3)[C@H]2SC1 gave an MIC of 6.25 µg/mL (broth dilution; ATCC25923).
For CN[C@H](CC(C)C)C(=O)N[C@H]1C(=O)N[C@@H](CC(N)=O)C(=O)N[C@H]2C(=O)N[C@H]3C(=O)N[C@H](C(=O)N[C@H](C(=O)O)c4cc(O)cc(O)c4-c4cc3ccc4O)[C@H](O)c3ccc(c(Cl)c3)Oc3cc2cc(c3O[C@@H]2O[C@H](CO)[C@@H](O)[C@H](O)[C@H]2O[C@H]2C[C@](C)(N)[C@H](O)[C@H](C)O2)Oc2ccc(cc2Cl)[C@H]1O, the MIC was 1 µg/mL (broth dilution; ATCCBAA44 BAA44).
C=C[C@]1(C)C[C@@H](OC(=O)CS[C@@H]2C[C@H]3CC[C@@H](C2)N3C)[C@]2(C)[C@H](C)CC[C@]3(CCC(=O)[C@H]32)[C@@H](C)[C@@H]1O has an MIC of 0.0312 µg/mL (agar dilution; ATCC25923).
For CC[C@H]1OC(=O)[C@H](C)[C@@H](O[C@H]2C[C@@](C)(OC)[C@@H](O)[C@H](C)O2)[C@H](C)[C@@H](O[C@@H]2O[C@H](C)C[C@H](N(C)C)[C@H]2O)[C@](C)(O)C[C@@H](C)C(=O)[C@H](C)[C@@H](O)[C@]1(C)O, the MIC was over 64 µg/mL (broth dilution; USA300).
The MIC of COc1cc2cc(CNCCC3CCN(C4CCCC4)CC3)c(SCc3ccccc3)nc2c(OC)c1OC is reported as over 128 µg/mL (broth dilution).
The MIC of CC(=O)C1=NN(c2ccc([N+](=O)[O-])cc2)C(=C(C#N)C(=O)c2ccc(Nc3cnccn3)cc2)S1 is reported as 6.25 µg/mL (broth dilution; ATCC25923).
O=C(N[C@H](CO)[C@H](O)c1ccc([N+](=O)[O-])cc1)C(Cl)Cl gave an MIC of 64 µg/mL (broth dilution).
The MIC of Cc1cc(Nc2nnc(-c3n[nH]c4ccc(C)cc34)s2)cc([N+](=O)[O-])c1 is reported as 78 µg/mL (ATCC29213).
With Cc1onc(-c2ccccc2)c1C(=O)N[C@@H]1C(=O)N2[C@@H]1SC(C)(C)[C@@H]2C(=O)O the MIC was 0.25 µg/mL (ATCC29213 MSSA; drug-resistant strain).
The MIC of CN[C@H](CC(C)C)C(=O)N[C@H]1C(=O)N[C@@H](CC(N)=O)C(=O)N[C@H]2C(=O)N[C@H]3C(=O)N[C@H](C(=O)N[C@H](C(=O)O)c4cc(O)cc(O)c4-c4cc3ccc4O)[C@H](O)c3ccc(c(Cl)c3)Oc3cc2cc(c3O[C@@H]2O[C@H](CO)[C@@H](O)[C@H](O)[C@H]2O[C@H]2C[C@](C)(N)[C@H](O)[C@H](C)O2)Oc2ccc(cc2Cl)[C@H]1O is reported as 0.5 µg/mL (agar dilution; ATCC25923).
With COc1cccc(OC)c1C(=O)N[C@@H]1C(=O)N2[C@@H]1SC(C)(C)[C@@H]2C(=O)O the MIC was over 64 µg/mL (broth dilution; ATCCBAA44 BAA44).
With CCCCCCC#Cc1cncc(-c2nnc(SCc3ccc(Cl)cc3)n2CCCN)c1 the MIC was 4 to 8 µg/mL (broth dilution; MRSA).
With COc1ccc(-n2nc(C(=O)c3ccc(Nc4cnccn4)cc3)sc2=N)cc1 the MIC was 6.25 µg/mL (broth dilution; ATCC25923).
For CCN1CCC(CCNCc2cc3cc(OC)c(OC)c(OC)c3nc2SCc2ccccc2)CC1, the MIC was 128 µg/mL (broth dilution).
With CCC[C@@H]1C[C@@H](C(=O)N[C@@H]([C@H]2O[C@H](SC)[C@H](O)[C@@H](O)[C@H]2O)[C@@H](C)O)N(C)C1 the MIC was 2 µg/mL (broth dilution; USA300).
With CCN1CCC(CCNCc2cc3cc(-c4ccccc4)ccc3nc2SCc2ccccc2)CC1 the MIC was 4 µg/mL (broth dilution).
For CCCCCCCCN=c1ccn(CCCCCCCCCCn2ccc(=NCCCCCCCC)cc2)cc1, the MIC was 0.5 µM (MSSA).
For CC[C@H]1OC(=O)[C@H](C)[C@@H](O[C@H]2C[C@@](C)(OC)[C@@H](O)[C@H](C)O2)[C@H](C)[C@@H](O[C@@H]2O[C@H](C)C[C@H](N(C)C)[C@H]2O)[C@](C)(O)C[C@@H](C)/C(=N\OCOCCOC)[C@H](C)[C@@H](O)[C@]1(C)O, the MIC was 2 µg/mL (agar dilution; ATCC25923).
CCCCCCC#Cc1cncc(-c2nnc(SCc3cc([N+](=O)[O-])cc([N+](=O)[O-])c3)n2C2CCNCC2)c1 gave an MIC of 8 µg/mL (broth dilution; ATCC29213).
N#CC(C#N)=C1SC(C(=O)c2ccc(Nc3cnccn3)cc2)=NN1c1ccccc1 gave an MIC of 50 µg/mL (broth dilution; ATCC25923).
With CN(C)[C@@H]1C(O)=C(C(N)=O)C(=O)[C@@]2(O)C(O)=C3C(=O)c4c(O)cccc4[C@@](C)(O)[C@H]3C[C@@H]12 the MIC was 3.1 µM (broth dilution; ATCC25923; 16 h).
